Test results: PMC7302971 (Bioorganic chemistry, 2020)

Key:
GLUT1 = biological target: T1, GLUT1 (Homo sapiens, UniProt P11166); test: GLUT transport inhibition assay in hxt0 yeast cells; assay type: cell-based
T1 sequence (P11166 1-492): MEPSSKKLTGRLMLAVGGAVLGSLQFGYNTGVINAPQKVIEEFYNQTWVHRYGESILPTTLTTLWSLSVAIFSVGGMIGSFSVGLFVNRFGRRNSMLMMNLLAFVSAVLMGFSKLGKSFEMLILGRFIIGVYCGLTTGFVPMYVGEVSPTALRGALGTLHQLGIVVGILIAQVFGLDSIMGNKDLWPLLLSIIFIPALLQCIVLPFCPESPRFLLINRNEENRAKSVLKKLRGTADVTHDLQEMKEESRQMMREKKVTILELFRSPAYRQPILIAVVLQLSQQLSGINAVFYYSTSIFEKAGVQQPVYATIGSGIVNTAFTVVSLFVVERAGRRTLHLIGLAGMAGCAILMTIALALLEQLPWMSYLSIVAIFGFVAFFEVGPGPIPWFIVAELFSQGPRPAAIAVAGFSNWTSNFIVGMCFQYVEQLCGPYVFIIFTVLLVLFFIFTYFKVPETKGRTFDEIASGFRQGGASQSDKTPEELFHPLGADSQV
How it was run: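 hxt0 yeast (VW4000fgy1) expressing human GLUT1 was grown at 30 °C in SC-uracil, first on 2% maltose, then on 2% glucose. Cells were PBS-washed (pH 7.4) to OD600 ~10. Test compound was varied from 0.1 to 100 μM. Uptake of 5 mM 14C-glucose ran 10 min and was stopped with ice-cold quench buffer (pH 5.5). Cells were filtered and counted by scintillation.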

[1] = MTT cell viability assay, normal WBCs; assay type: cell-based; conditions: human
How it was run: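 Human WBCs were isolated from diluted blood on HiSep density medium (400 × g, 30 min, room temperature). Mononuclear cells were PBS-washed, RBC-lysed for 5 min, washed again and kept in RPMI 1640 at 37 °C in 5% CO2. Cells were seeded at about 5×10³ per well and exposed to test compound at 2.5–100 μM for 48 h.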

IC50 (GLUT1): 28.2 µM
Structure (SMILES): O=C(CN1C(=O)SC(=Cc2ccccn2)C1=O)Nc1nc2ccccc2s1 [Compound P19, N-(benzo[d]thiazol-2-yl)-2-(2,4-dioxo-5-(pyridin-2-ylmethylene)thiazolidin-3-yl)acetamide]
CC50 at 48 h [1]: 104 µM
